From article PMC3268775 (Journal of the American Chemical Society, 2012)
Numbering of substitutions follows the chain as printed. Numbered stars: 1 amine (or outer) side, 2 acyl side, 3 side chain; on linkers, the order of the positions; unused ones are H or OH. Square brackets hold non-standard residues; d marks the D form. Peptide text beside a SMILES is read from it. * marks the point of attachment. Isonicotinoyl(2-(4-Me-2-Py)) = Cc1ccnc(-c2cc(C(=O)*)ccn2)c1; X1 = O=C([C@H](Cc1c(F)cc(O)c(F)c1F)N[*:1])[*:2]

What was measured:
[1] = tested on: α2 mutants; assay: Charge-separated state lifetime in presence of α2 proteins; type: physicochemical, Escherichia coli; settings: each of the protein mutants, in words
[2] = Flash-quench transient absorption: •F3Y radical of free peptide; type: physicochemical
Method in brief: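 Free Re-labelled test peptide (50 μM) with 1 mM Ru(NH3)6Cl3 flash quencher, 1 mM CDP and 3 mM ATP in 50 mM borate, pH 8.3, 15 mM MgSO4, 5% glycerol. Samples were equilibrated 3 min at 23 °C and flowed through the cuvette, then excited with a 7 ns 355 nm pulse. Spectra averaged three data sets with FFT noise filtering. Kinetic traces were fitted by weighted least squares; errors are one SD.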

[3] = Transient absorption of the charge-separated state, free peptide; type: physicochemical; settings: 50 μM peptide, 50 mM sodium borate pH 8.3, λexc 355 nm
Method in brief: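 Transient absorption decays were read at 380, 480 (Re excited state), 525 (bpy anion) and 425 nm (F3Y radical). ΔOD came from PMT voltage against the pre-flash baseline. Short decays were fitted from the maximum-amplitude point, averaging 3–6 traces.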

[4] = [Re^I]* emission lifetime of peptide in solution; type: physicochemical
Method in brief: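 Time-resolved [Re] emission, monitored at 610 nm. Samples held 10 μM Re-labelled test peptide, 200 μM Ru(NH3)6Cl3, 1 mM CDP and 3 mM ATP in 50 mM sodium borate, pH 8.3, 15 mM MgSO4, 5% glycerol. For the bound state, 20 μM His6-tagged E. coli α2 mutant was added. Samples were equilibrated 3 min at 23 °C and measured while flowing. Lifetimes came from weighted least-squares fits of averaged traces.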

[5] = molecular target: T1, wt-α2 (Escherichia coli, UniProt P00452); assay: Flash-quench transient absorption: •F3Y radical in presence of wt-α2; type: biochemical
T1 sequence (P00452 1-761): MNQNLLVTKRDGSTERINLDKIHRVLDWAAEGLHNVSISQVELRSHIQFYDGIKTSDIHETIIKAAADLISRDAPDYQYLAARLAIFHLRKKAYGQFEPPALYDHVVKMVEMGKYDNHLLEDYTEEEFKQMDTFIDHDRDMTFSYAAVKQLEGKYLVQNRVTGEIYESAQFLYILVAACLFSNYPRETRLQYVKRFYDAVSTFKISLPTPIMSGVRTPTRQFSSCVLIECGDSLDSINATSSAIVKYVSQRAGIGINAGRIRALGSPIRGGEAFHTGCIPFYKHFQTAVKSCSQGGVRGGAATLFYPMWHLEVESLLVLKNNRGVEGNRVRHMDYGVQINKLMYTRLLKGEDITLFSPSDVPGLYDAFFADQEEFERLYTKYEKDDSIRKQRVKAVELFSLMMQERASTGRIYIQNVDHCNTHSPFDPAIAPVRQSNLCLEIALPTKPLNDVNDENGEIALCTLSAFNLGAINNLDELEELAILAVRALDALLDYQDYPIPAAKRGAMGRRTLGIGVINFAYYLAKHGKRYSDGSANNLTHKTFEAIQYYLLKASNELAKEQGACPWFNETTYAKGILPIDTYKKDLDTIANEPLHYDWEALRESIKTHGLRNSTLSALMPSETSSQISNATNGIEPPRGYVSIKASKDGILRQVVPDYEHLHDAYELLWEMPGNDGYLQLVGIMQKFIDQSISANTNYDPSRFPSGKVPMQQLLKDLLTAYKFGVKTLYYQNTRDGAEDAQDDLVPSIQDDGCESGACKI

[6] = molecular target: T2, Y730F-α2 (Escherichia coli, UniProt P00452, Y730F); assay: Flash-quench transient absorption: •F3Y radical in presence of Y730F-α2; type: biochemical; settings: for radical lifetime change / radical injection (in words): Y730F-α2; for •F3Y lifetime: monoexponential, 50 μM peptide
T2 sequence (P00452 1-761 Y730F): T1 sequence (P00452 1-761) with Y730F
Method in brief: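 Laser flash-quench transient absorption at 23 °C in 50 mM sodium borate, pH 8.3, 15 mM MgSO4, 5% v/v glycerol. Final mix: 50 μM Re-labelled test peptide, 100 μM α2 mutant, 1 mM Ru(NH3)6Cl3, 1 mM CDP, 3 mM ATP, flowing through the cuvette. α2 was N-terminally His6-tagged E. coli protein, IPTG-induced in BL21(DE3) and Ni-NTA purified. Excitation was a 7 ns 355 nm pulse. Decays averaged 3–6 traces and were fitted by weighted least squares from 1 μs.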

## CC[C@H](C)[C@H](NC(=O)[C@H](CCC(N)=O)NC(=O)CNC(=O)[C@@H](NC(=O)[C@H](CC(C)C)NC(=O)[C@H](Cc1c(F)cc(O)c(F)c1F)NC(=O)c1ccnc(-c2cc(C)ccn2)c1)C(C)C)C(=O)N[C@@H](CC(=O)O)C(=O)N[C@@H](CO)C(=O)N[C@@H](CCC(=O)O)C(=O)N[C@H](C(=O)N[C@@H](CC(=O)O)C(=O)N[C@H](C(=O)N[C@@H](CC(=O)O)C(=O)N[C@@H](CC(=O)O)C(=O)N[C@@H](CC(C)C)C(=O)N[C@@H](CO)C(=O)N[C@@H](CC(N)=O)C(=O)N[C@@H](Cc1ccccc1)C(=O)N[C@@H](CCC(N)=O)C(=O)N[C@@H](CC(C)C)C(=O)O)[C@@H](C)O)C(C)C [[Re]–F3Y–βC19] ({Isonicotinoyl(2-(4-Me-2-Py))}-[X1]LVGQIDSEVDTDDLSNFQL-OH; N-terminus and C-terminus assumed)
[1]
  charge-separated state lifetime vs protein mutant: Identical lifetimes
[2]; flash quench, 20 mol equiv Ru(NH3)6Cl3, λdet 425 nm
  fast time component, recombination of charge-separated state: 100 ns
[2]; free peptide, 395 nm, monoexponential, 50 μM peptide, 1 mM Ru(NH3)6Cl3, 1 mM CDP, 3 mM ATP, 15 mM MgSO4, 5% glycerol, 50 mM borate pH 8.3, average of 3–6 data sets
  •F3Y lifetime τ395: 14.7 ± 0.2 μs
[2]; free peptide, 410 nm, monoexponential, 50 μM peptide, 1 mM Ru(NH3)6Cl3, borate pH 8.3, average of 3–6 data sets
  •F3Y lifetime τ410: 13.5 ± 0.2 μs
[2]; free peptide, 425 nm, monoexponential, 50 μM peptide, 1 mM Ru(NH3)6Cl3, borate pH 8.3, average of 3–6 data sets
  •F3Y lifetime τ425: 14.5 ± 0.4 μs
[2]; optimized flash-quench system, 20 mol equiv Ru(NH3)6Cl3, calculated, see SI
  photochemical yield of •F3Y formation: 4.9%
[3]; λdet 380 nm, 1 mM CDP, 3 mM ATP, 15 mM MgSO4, 5% glycerol
  decay time constant of transient signal, [Re^I]*: 60 ± 2 ns
[3]; λdet 480 nm
  decay time constant of transient signal, [Re^I]*: 61 ± 2 ns
[4]; pH 8.3, 22 ns component
  [Re^I]* emission decay, contribution of short component: 81%
[4]; pH 8.3, 58 ns component
  [Re^I]* emission decay, contribution of long component: 19%
[4]; pH 8.3, biphasic, [Re^I]* unchanged by proximal F3Y
  [Re^I]* emission lifetime, long component: 58 ns
[4]; pH 8.3, biphasic, quenching by deprotonated F3Y−
  [Re^I]* emission lifetime, short component: 22 ns
[5]; wt-α2
  •F3Y radical decay profile (in words): biexponential decay owing to the contribution of a significantly shorter lifetime component
[5]; wt-α2, Eq. 1: kox = 1/τon − 1/τoff
  injection rate: (3 ± 2) × 10^5 s^−1
[5]; wt-α2, averaged across wavelengths
  •F3Y lifetime, short phase: 3.0 ± 1.4 μs
[5]; wt-α2, averaged across wavelengths, 50 μM peptide, 100 μM α2, 1 mM Ru(NH3)6Cl3, 1 mM CDP, 3 mM ATP, borate pH 8.3
  •F3Y lifetime, long phase: 15.4 ± 0.5 μs
[6]
  radical lifetime change / radical injection (in words): radical injection into the surface of the protein is blocked
[6]; Y730F-α2, 395 nm, 100 μM α2, pH 8.3
  •F3Y lifetime: 14.4 ± 0.2 μs
[6]; Y730F-α2, 410 nm, 100 μM α2, pH 8.3
  •F3Y lifetime: 13.7 ± 0.2 μs
[6]; Y730F-α2, 425 nm, 100 μM α2, 1 mM Ru(NH3)6Cl3, 1 mM CDP, 3 mM ATP, borate pH 8.3
  •F3Y lifetime: 14.0 ± 0.2 μs
[6]; listed as [Re]–•F3Y–βC19
  radical lifetime change / radical injection (in words): no significant change in radical lifetime
